Assay [1] addresses T1, Prostaglandin D2 receptor 2 (Homo sapiens) (UniProt Q9Y5Y4).
T1 sequence (whole entry): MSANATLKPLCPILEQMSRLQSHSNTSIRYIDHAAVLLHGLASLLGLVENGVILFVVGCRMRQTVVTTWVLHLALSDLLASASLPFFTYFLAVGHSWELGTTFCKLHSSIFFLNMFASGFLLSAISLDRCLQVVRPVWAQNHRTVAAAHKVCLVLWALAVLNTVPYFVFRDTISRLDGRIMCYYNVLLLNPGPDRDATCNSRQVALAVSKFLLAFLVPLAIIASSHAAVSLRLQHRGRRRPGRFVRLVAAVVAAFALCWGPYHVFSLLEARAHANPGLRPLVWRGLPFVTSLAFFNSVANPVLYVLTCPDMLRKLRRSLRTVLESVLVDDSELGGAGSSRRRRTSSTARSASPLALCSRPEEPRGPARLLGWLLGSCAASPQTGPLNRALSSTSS
The experiment in a line: Displacement of [3H]PGD2 from human CRTH2 receptor expressed in CHO cell membrane at 2.8 uM after 120 mins by scintillation counting. It is filed as cell membranes. Background: Loss of bound radioactivity is the signal in a displacement assay; it reports binding, not function.

The target in assay [2] is T2, Prostaglandin D2 receptor 2 (Homo sapiens, UniProt Q9Y5Y4).
T2 sequence (Q9Y5Y4 whole entry): T1 sequence (whole entry)
The experiment in a line: Displacement of [3H]PGD2 from human CRTH2 receptor expressed in CHO cell membrane after 120 mins by scintillation counting. It is filed as cell membranes. An outline of the steps:
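Ki derived from the displacement IC50 by the Cheng–Prusoff relationship, using the KD and radioligand concentration supplied by the analyser. Values are geometric means of three or more independent determinations.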

As to `Cc1ccc(Cl)cc1OCc1ccccc1OCC(=O)O`, in assay [1], the inhibition (usually the change of the read-out against control, counted positive when it falls) is over 40%. Moreover, in assay [2], the Ki (usually the equilibrium dissociation constant of an inhibitor or competing ligand from its target) is 520 nM.

As for `CCc1nn(Cc2ccc3ccccc3c2)c(CC)c1CC(=O)O`, the inhibition in assay [1] is over 40%. This compound displayed a Ki in assay [2] of 574 nM.

Turning to `O=C(O)Cn1cnc2c1CCN(C(=O)c1csc(-c3ccccc3)n1)C2`, the inhibition in assay [1] was over 40%. Also, the Ki in assay [2] came to 752 nM.

The compound `O=C(O)COc1ccccc1COc1ccc(F)cc1C1CC1` displayed an inhibition in assay [1] of over 40%. Affinity in assay [2] was put at a Ki of 591 nM.

`Cc1ccc2cccc(OCc3ccccc3OCC(=O)O)c2n1` showed an inhibition in assay [1] of over 40%. Also, the affinity in assay [2] corresponds to a Ki of 492 nM.

For the compound `CCc1nn(Cc2cccc(Br)c2)c(CC)c1CC(=O)O`, the inhibition in assay [1] was over 40%. Moreover, in assay [2], the Ki is 563 nM.

The compound `CCc1nn(CC(=O)O)c(CC)c1Cc1ccc2ccccc2c1` displayed an inhibition in assay [1] of over 40%. Moreover, in assay [2], the Ki was found to be 631 nM.

`O=C(O)COc1ccccc1COc1ccc(Cl)cc1-c1ccno1` displayed an inhibition in assay [1] of over 40%. The compound also returned an inhibition constant (Ki) in assay [2] of 247 nM.

The compound `CCc1nn(Cc2cc(Cl)ccc2Cl)c(CC)c1CC(=O)O` had an inhibition in assay [1] of over 40%. This compound returned a Ki in assay [2] of 623 nM.

On to `CCCNC(=O)c1ccccc1OCc1cccc(C)c1OCC(=O)O`, for which the inhibition in assay [1] was over 40%. In assay [2], this compound had a Ki of 333 nM.
